Source: ChEMBL document CHEMBL2331349, “Discovery of olmesartan hexetil: a new potential prodrug of olmesartan” (Bioorg Med Chem Lett, 2013)

Key:
Rattus norvegicus [1] = test: Tmax in Sprague-Dawley rat assessed as olmesartan at 20 mg/kg, po; assay type: ADME, organism-based; parameters: dose 20 mg/kg, route oral; details: in vivo
In short: (§1)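 Male Sprague-Dawley rats (n = 4) dosed orally by feeding tube, 20 mg/kg as olmesartan. Carotid artery blood drawn at 0, 0.5, 1, 2, 3, 4, 6, 8, 10 h; plasma stored until analysis. Olmesartan measured by modified LC–MS/MS. Non-compartmental analysis; AUClast by trapezoidal rule; Tmax given as median (range), others mean ± SD.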

Rattus norvegicus [2] = test: Cmax in Sprague-Dawley rat assessed as olmesartan at 20 mg/kg, po; assay type: ADME, organism-based; parameters: dose 20 mg/kg, route oral; details: in vivo; in short: as §1
[3] = Half life in rat liver microsomes at 1 uM; assay type: ADME, Microsome
In short: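 Incubation with rat liver microsomes, 0.5 mg/mL total protein, 1.2 mM NADPH, 100 mM phosphate buffer pH 7.4. Substrate added from acetonitrile stock to 1 µM final, 37 °C. Samples at 0, 15, 30, 60, 120 min quenched with twofold cold acetonitrile containing internal standard, centrifuged, supernatant by LC–MS/MS. Mean of duplicate experiments.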

[4] = Half life in rat plasma at 1 uM; assay type: ADME, cell-free
In short: (§2)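 Substrate added from acetonitrile stock to rat plasma or simulated gastric juice, 1 µM final, 37 °C. Samples at 0, 15, 30, 60, 120 min quenched with twofold cold acetonitrile containing internal standard, centrifuged, supernatant analysed by LC–MS/MS. Half-life reported as mean of duplicate experiments.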

[5] = Half life in simulated gastric juice at 1 uM; assay type: physicochemical; in short: as §2
Rattus norvegicus [6] = test: AUClast in Sprague-Dawley rat assessed as olmesartan at 20 mg/kg, po; assay type: ADME, organism-based, Plasma; parameters: time 0 - last, dose 20 mg/kg, route oral; details: in vivo; in short: as §1

Tmax (Rattus norvegicus [1]) [min]	Cmax (Rattus norvegicus [2]) [µg/mL]	half-life at 1 µM [3] [min]	half-life at 1 µM [4] [min]	half-life at 1 µM [5] [min]	AUClast (Rattus norvegicus [6]) [µg·h/mL]	SMILES
54	1.3747	2.77	1.54	390	3.0138	CCCc1nc(C(C)(C)O)c(C(=O)OC(C)OC(=O)OC2CCCCC2)n1Cc1ccc(-c2ccccc2-c2nnn[nH]2)cc1 (stereo not given) [OLMESARTAN HEXETIL]
60	0.1536			> 1000	0.5019	CCCc1nc(C(C)(C)O)c(C(=O)OCc2oc(=O)oc2C)n1Cc1ccc(-c2ccccc2-c2nnn[nH]2)cc1 [OLMESARTAN MEDOXOMIL]
